MBD2 inh: MBD2-methylated oligo binding inhibition. inhibition, % at 4.4 µM. AID 686964. 370,000 compounds, 0.31% hits. TR-FRET, MBD2 binding to methylated oligonucleotide. Q9UBB5; in the data active = inhibition above about 13%
ABHD5 PLIN5 PPI: blocks binding of human ABHD5 to perilipin-5; Split G. princeps luciferase complementation, luminescence, 4 h; inhibition, % at 4 µM; 360,000 compounds, 0.78% hits; AID 602281; Q00G26+Q8WTS1;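 active = inhibition above the mean inhibition across every tested compound plus 3 SD, cut at about 22% in these data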;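 note: 0% = DMSO only wells and the 100% control is not disclosed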
Arr AP2 block: blocks beta-arrestin peptide binding to AP2 adaptin | FITC-arrestin peptide / GST-AP2 beads, flow cytometry; AP2 beta2 appendage carries R879A mutation | inhibition, % at 10 µM | 340,000 compounds, 0.31% hits | AID 504490;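 active = inhibition above a set limit, near 3 SD of compounds lacking own fluorescence, cut at about 54% in these data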;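 note: plate controls were DMSO wells for no effect and 5 µM unlabelled arrestin peptide for full effect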
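Measured by: flow cytometry, FL1 (488/535 nm); Material: AP2 appendage R879A on GSH beads; Evaluation: percent response; Timing: pre-incubation 12 min, peptide binding 1 h, room temperature; Also added: 50 nM FITC-arrestin peptide; Medium: PBS with 0.05% Tween 20 and 0.1% BSA.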
UHRF1 MBD2 ctr: UHRF1 methyl-DNA binding inhibition | UHRF1 binding to methylated oligo, TR-FRET | 370,000 compounds, 0.75% hits | inhibition, % at 4.4 µM | AID 687016 | Q96T88; in the data active = inhibition above about 21%;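 note: UHRF1 SRA domain binding a hemimethylated CpG hairpin DNA probe; 0% = median of test compound wells and 100% = reference inhibitor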
Rin1 Abl inh: blocks binding of human Rin1 to Abl; P00519+Q13671; TR-FRET Rin1/Abl binding, biochemical; inhibition, % at 7.35 µM; 360,000 compounds, 0.4% hits; AID 588664; in the data active = inhibition above about 5%, passing the limit was not always enough
Beta2AR agonist: agonists of human beta-2 adrenergic receptor inducing internalization; P07550; Am2.2-beta2AR cells, FAP receptor internalization, flow cytometry; response, % (no concentration beside the values); 340,000 compounds, 0.43% hits; AID 504454;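 active = response above a set limit, near 3 SD of response in nonfluorescent compounds, cut at about 42% in these data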
Target sequence (P07550 whole entry, looked up): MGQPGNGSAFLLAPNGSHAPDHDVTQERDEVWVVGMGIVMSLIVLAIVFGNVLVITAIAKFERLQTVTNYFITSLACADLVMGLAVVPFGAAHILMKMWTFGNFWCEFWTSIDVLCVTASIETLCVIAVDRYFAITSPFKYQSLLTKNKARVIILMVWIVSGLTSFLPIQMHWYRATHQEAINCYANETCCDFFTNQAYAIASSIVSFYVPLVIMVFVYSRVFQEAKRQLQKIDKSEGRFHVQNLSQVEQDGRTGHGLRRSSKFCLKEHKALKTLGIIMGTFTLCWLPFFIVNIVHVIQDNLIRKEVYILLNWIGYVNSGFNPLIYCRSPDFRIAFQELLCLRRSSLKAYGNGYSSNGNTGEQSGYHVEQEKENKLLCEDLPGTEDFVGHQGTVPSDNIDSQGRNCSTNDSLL
* hit, by the source's call; x = no result shown. The list is not random: actives were taken first. Their share in the collection is about 2.5%.

SMILES	MBD2 inh	ABHD5 PLIN5 PPI	Arr AP2 block	UHRF1 MBD2 ctr	Rin1 Abl inh	Beta2AR agonist
COc1ccc(/C=C2\SC(N)=NC2=O)cc1	0.6	3.0	-18.8	-6.9	-6.6	9.4
Oc1c(Cl)cc(Oc2cc(Cl)c(O)c(CN3CCOCC3)c2)cc1CN1CCOCC1	-1.6	0.8	4.9	-0.1	-2.0	-17.1
O=C(c1cc(Cl)cc(Cl)c1)N1CC[C@H]2[C@H](CCCN2Cc2ccccc2)C1	-0.8	x	x	-0.4	x	x
N=C1/C(=C/c2ccc(OCc3ccccc3F)cc2)C(=O)N=C2SC(CC(=O)N3CCOCC3)=NN12	12.8	-1.1	2.5	23.2*	3.9	5.2
O=C(O)C1Nc2c(C(=O)N3CCOCC3)cccc2C2C=CCC12 (centres undefined)	x	10.2	27.1	x	6.8*	1.5
Fc1cccc(CNC(=S)OC2CCC23CCC(c2ccccc2)CC3)c1 (centres undefined)	5.8	x	x	8.1	x	x
COc1cccc(OC)c1-c1nn2c(-c3cc(-c4ccccc4)n[nH]3)nnc2s1	-0.4	-2.9	-170.6	1.9	-5.1	100.4*
CC(C)N1CCCCC(NC(=O)c2c(F)cccc2F)C1=O (centres undefined)	-7.1	x	x	-2.5	x	x
O=C(NC1(C(=O)O)CCCC1)c1ccccc1	-1.7	-0.8	-20.2	2.2	2.8	-13.0
O=C1NC(=O)C(CC(=O)N(Cc2cccs2)C2(C(=O)NC3CCCC3)CCCCC2)N1 (centres undefined)	4.8	1.9	-1.0	23.5*	-1.4	-2.7
COc1ccc(OC)c(S(=O)(=O)N(C)CC(=O)N2CCOCC2)c1	6.5	2.8	22.2	-0.5	3.1	0.6
Cc1cccc(C(O)c2ncc(-c3ccc4ccccc4c3)[nH]2)c1C (centres undefined)	3.8	-0.9	x	30.4*	1.4	x
COC(=O)c1cc(=O)n(Cc2ccc(OC)c(OC)c2)c(=Nc2ccc(F)cc2)s1	-5.8	3.3	-2.4	0.4	-3.3	71.8*
CO[C@@]1(NC(=O)CSCC#N)C(=O)N2C(C(=O)O)=C(CSc3nnnn3C)CS[C@@H]21	-4.2	2.5	16.4	43.5*	1.7	-0.8
CCCCC(=O)N1CCN(C(=O)c2ccc3c(c2)nc(C)n3C2CCCC2)CC1	0.7	x	x	3.4	x	x
COc1cccc(N2CCN(CC(=O)NCc3ccc(Cl)cc3)CC2)c1	1.3	x	x	-1.7	x	x
O=C(CCc1ccccc1)N[C@H]1[C@H](O)CCC[C@@]12C(=O)N(Cc1ccccc1)c1ccc(-c3ccccc3)cc12	5.8	x	x	0.6	x	x
O=C1NC(C(=O)O)=CC(c2ccc([N+](=O)[O-])cc2)N1 (centres undefined)	-1.6	-1.3	19.0	-2.2	-4.1	8.0
Cc1ccc(C2=NOC(=O)/C2=C\c2ccc(C)o2)cc1	5.1	6.9	6.8	-1.8	2.2	56.1*
O=C(CCl)NC1CCCCN(Cc2ccc(OC(F)(F)F)cc2)C1=O (centres undefined)	-0.1	x	x	-0.1	x	x
CC(=O)Oc1cccc(/C=C2\Sc3ccccc3C2=O)c1	1.1	22.0*	-0.7	-4.8	-0.1	7.2
COc1cc(NC(=O)CN2C(=O)COc3ccccc32)cc(OC)c1	-2.9	0.9	8.7	21.0*	4.4	-0.1
Cc1ccccc1Nc1cc2ccccc2c(=O)[nH]1	x	-17.8	8.0	x	16.4*	-4.2
O=C1CCC(/C=C/c2ccccc2)=NN1Cc1ccccc1Cl	3.3	1.9	7.8	-1.1	-1.3	42.7*
CN(C(=O)CCc1nnc(CCCCc2ccccc2)o1)C1CCOCC1	6.3	-0.9	5.9	16.8	-2.5	-3.1
SMILES	MBD2 inh	ABHD5 PLIN5 PPI	Arr AP2 block	UHRF1 MBD2 ctr	Rin1 Abl inh	Beta2AR agonist
Fc1ccc(C[n+]2csc3ccccc32)cc1	-2.9	53.8*	8.2	-3.1	1.0	6.4
Cc1nc(C(F)(F)F)ccc1C(=O)NCC(O)c1ccccc1 (centres undefined)	4.4	3.1	-5.5	45.9*	-2.1	-4.1
COc1cccc(CNC2CCC23CCC(C)CC3)c1 (centres undefined)	2.5	x	x	2.5	x	x
O=c1[nH]c(NNC(=S)NC2CCCCC2)nc2c1C1(CCCC1)Cc1ccccc1-2	0.9	-0.2	-34.8	-2.9	-2.7	68.3*
COc1ccc(S[C@]2(C(=O)N3CCN(C(C)=O)CC3)CC(=O)N(C(=O)CCc3ccccc3)[C@@H]2c2ccc(OC)cc2)cc1	7.0	x	x	6.7	x	x
COC(=O)C1=C(C)N(C)C(=NCc2ccc(C(F)(F)F)cc2)NC1c1ccccc1C(F)(F)F (centres undefined)	-0.6	x	x	-2.9	x	x
CCc1cccc(OCC(=O)Nc2ccc(S(=O)(=O)Nc3ccccn3)cc2)c1	-1.9	-8.3	3.4	79.0*	3.4	22.6
FC(F)(F)c1cc(Cl)c2nc(-c3ccco3)c(Cc3ccccc3C(F)(F)F)n2c1	5.3	50.6*	x	21.1*	x	x
CCCCN1C(=O)C(CC(=O)NCc2cccc3ccccc23)CC(C(=O)N2CCOCC2)=C1C (centres undefined)	4.9	9.5	x	21.9*	2.1	x
C#CCNC(=O)C[C@H]1C[C@@]2(C(=O)OC)C(=C[C@H](COCc3ccccc3)O[C@@H]2C)N(Cc2cccc3ccccc23)C1=O	-0.3	x	x	0.4	x	x
CC(C)(C)N(NC(=O)NCCCl)C(=O)c1ccccc1Cl	1.1	x	x	0.9	x	x
CCOc1ccc2ccccc2c1CNCCc1ccc(S(N)(=O)=O)cc1	-3.7	10.0	1.2	45.1*	-3.0	7.5
COc1ccc(C2(C(=O)Nc3ccc(S(=O)(=O)Nc4nc(C)cc(C)n4)cc3)CCCC2)cc1OC	5.1	5.2	-4.1	42.8*	1.9	-0.9
Cc1ccc(S(=O)(=O)NCC(=O)OCC(=O)Nc2cccc(S(=O)(=O)NC3=NCCCCC3)c2)cc1C	2.7	0.1	-25.3	1.9	1.6	-2.8
O=C1C(NC(=O)N2c3ccccc3C=Cc3ccccc32)CCCCN1Cc1ccc(Cl)cc1 (centres undefined)	1.3	x	x	27.2*	x	x
C=C1CC(Cn2cc(Br)c(=O)[nH]c2=O)(c2ccc(-c3ccccc3)cc2)OC1=O (centres undefined)	3.1	54.5*	5.2	0.2	1.7	50.8*
CC(=O)OC12CCCN(C1)/C(=C/c1cccnc1)C2 (centres undefined)	8.4	x	x	-0.3	x	x
CCC(C)C(=O)Nc1cc(OC)c(OC)cc1C(=O)O (centres undefined)	1.9	0.3	9.0	0.7	-2.0	2.0

Assay outcomes deposited in PubChem BioAssay by several laboratories.
